How the values were obtained:
[1] = melting temperature; fluorescence melt of hairpins on a sequencing array, two-state fit, raised by 9.35 °C to match UV melts; settings: sodium 0.088 M
Outline: (§1)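 Bootstrapped two-state fits yielded melting temperature and folding enthalpy for library hairpins. Cy3 fluorescence, with annealed Cy3 and quencher oligos, was imaged on a sequenced MiSeq flow cell in 50 mM Na-HEPES pH 8.0, 25 mM NaCl in 2.5 °C steps up to 60 °C, and normalised to pre-quench Cy3 and to control constructs. Four replicates were combined by inverse variance, and fitted temperatures were raised by 9.35 °C to match UV melts.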

[2] = folding enthalpy; higher = less favourable; fluorescence melt of hairpins on a sequencing array, two-state fit; settings: sodium 0.088 M
Outline: as §1

Row | Sequence | Tm [1] [°C] | folding enthalpy [2] [kcal/mol]
1 | GACTACGAAAGTATCGTC ((((((....)))..))) | 31.1 | -20.4
2 | GATCGTGTTAACGATC ((((((....)))))) | 66.9 | -36
3 | GTCGATGGAAACGTCGAC (((((.(....).))))) | 54.8 | -37.6
4 | GCCTGGCGAAAGCCCTGC ((..(((....)))..)) | 32.6 | -12.2
5 | GGACTGCGAAAGCACTCC (((.(((....))).))) | 38.9 | -8.91
6 | GATGCGGGAAACCGCACC (.(((((....))))).) | 42.9 | -11.3
7 | GCAAAGCGAAAGCTTCGC ((.((((....)))).)) | 55.8 | -23.8
8 | GCTGGTCGAAAGACTAGC (((.(((....))).))) | 57.6 | -43.2
9 | GATCTTTTAAAAGATC ((((((....)))))) | 45.9 | -39.2
10 | GCACCGCGAAAGCGACGC ((..(((....)))..)) | 47.2 | -15.6
11 | GATCTAGGACTAGATC ((((((....)))))) | 47.4 | -39.7
12 | GGATTTACGAAAGTATCC (((..(((....)))))) | 31 | -21
13 | GGGGACGGAAACATCCCC (((((.(....).))))) | 47 | -32.8
14 | GAGCAGGGAAACCTGTTC ((.((((....)))).)) | 46 | -24.1
15 | GGTACCGGAAACGGCACC (((.(((....))).))) | 52.5 | -29.9
16 | GGGTATCGAAAGATTCCC (((.(((....))).))) | 48.8 | -30.6
17 | GGCGACGAAAGTCGAGCC ((((((....)))..))) | 55.8 | -15.9
18 | GTGCATACGAAAGTACAC (((..(((....)))))) | 29.3 | -8.91
19 | GGTGATGGAAACGTCATC (.(((.(....).))).) | 34.7 | -26.4
20 | GATGTCGGAAACGACGTC ((.((((....)))).)) | 54.1 | -31.3
21 | GTTGTGCGAAAGCAAAC (((.(((....)))))) | 46.8 | -16.5
22 | GCTGGGGAAACCCAGC ((((((....)))))) | 69.3 | -37.5
23 | GATCGCTTGTGCGATC ((((((....)))))) | 68 | -21.5

Row | Sequence | Tm [1] [°C] | folding enthalpy [2] [kcal/mol]
24 | GTCGTCGAAAGACCGAC ((((((....))).))) | 50.7 | -23.5
25 | GGGTTTGGAAACAGATCC ((.(.((....)).).)) | 29.9 | -13
26 | GTATTGAAAAATAC (((((....))))) | 33.1 | -15.3
27 | GGCTTTGGAAACAAAGTC (.(((((....))))).) | 48.9 | -39.8
28 | GATCGCTTGAGCGATC ((((((....)))))) | 67.6 | -27.6
29 | GTACTCGAAAGAGTCTAC ((((((....)))..))) | 35.5 | -14.6
30 | GAGTTTACGAAAGTACTC (((..(((....)))))) | 30 | -12.6
31 | GCGTGCTTACGC ((((....)))) | 54.9 | -16.9
32 | GGAATCTCGAAAGAGTCC (((..(((....)))))) | 33.2 | -18.4
33 | GTATCGCGAAAGCGCTAC (((.(((....))).))) | 47.9 | -18.4
34 | GATCAAGCCTTGATC ((((((...)))))) | 44.1 | -26.1
35 | GACAGAGGAAACTTTGTC ((((.((....)).)))) | 36.7 | -25.3
36 | GTGTGTGGAAACATACGC (.((.((....)).)).) | 47 | -29.4
37 | GGACTCGAAAGAGGGTCC ((((((....)))..))) | 43.9 | -21
38 | GCCCTGCGAAAGCATGGC (((.(((....))).))) | 56.3 | -48.3
39 | GGTTCAGGAAACTGAACC (((((((....))))))) | 63.8 | -41.4
40 | GCAAGGCGAAAGCCCTGC (((.(((....))).))) | 50.7 | -31.3
41 | GCCTAGCGAAAGCTTTGC ((..(((....)))..)) | 33.4 | -12
42 | GTCACATCGAAAGATGAC (((..(((....)))))) | 30.2 | -12.8
43 | GGCATCGGAAACGATACC ((.((((....)))).)) | 45.6 | -27.1
44 | GCCATGCGAAAGCAACGC ((..(((....)))..)) | 29 | -8.26
45 | GCGCTACGAAAGTACGC (((.(((....)))))) | 55.3 | -32.2
46 | GGGCCACGAAAGTGCCC (((.(((....)))))) | 61.6 | -21.9
